# In ChEMBL document CHEMBL3804782, “Targeting the BACE1 Active Site Flap Leads to a Potent Inhibitor That Elicits Robust Brain Aβ Reduction in Rodents” (ACS Med Chem Lett, 2016):
# pEC50, pIC50: −log10 of the molar value. The source made the active and inactive calls. No cut-off for these calls is given here.
# Experiments:
# Beta-secretase 1 = Beta-secretase 1 (Homo sapiens, UniProt P56817); assay: Inhibition of BACE1 in human H4 cells expressing APP751 Swedish mutant assessed as inhibition of amyloid beta 40 or amyloid beta 42 production incubated for 19 hrs by microplate reader analysis; type: cell-based
# [1] = Metabolic stability in mouse liver microsomes assessed as parent compound remaining at 0.5 uM after 10 mins; type: ADME; conditions: read-out: Stability
# [2] = Metabolic stability in human liver microsomes assessed as parent compound remaining at 0.5 uM after 10 mins; type: ADME; conditions: read-out: Stability
# [3] = Metabolic stability in rat liver microsomes assessed as parent compound remaining at 0.5 uM after 10 mins; type: ADME; conditions: read-out: Stability
# Salmonella typhimurium = assay: Mutagenicity in Salmonella typhimurium by Ames test; type: toxicity, organism-based; conditions: salmonella enterica subsp. enterica serovar typhimurium
# [4] = Plasma protein binding in rat at 1 to 10 mg/kg, po measured at 5 hrs post dose; type: ADME, organism-based; conditions: read-out: PPB (converted)
# Rattus norvegicus [5] = assay: Antialzheimer activity in rat assessed as reduction in amyloid beta level in brain at 30 mg/kg, po measured at 5 hrs post dose by ELISA; type: functional, organism-based
# Cytochrome P450 2C8 = target: T1, Cytochrome P450 2C8 (Homo sapiens, UniProt P10632); assay: Inhibition of CYP2C8 (unknown origin); type: ADME
# T1 sequence (P10632 whole entry): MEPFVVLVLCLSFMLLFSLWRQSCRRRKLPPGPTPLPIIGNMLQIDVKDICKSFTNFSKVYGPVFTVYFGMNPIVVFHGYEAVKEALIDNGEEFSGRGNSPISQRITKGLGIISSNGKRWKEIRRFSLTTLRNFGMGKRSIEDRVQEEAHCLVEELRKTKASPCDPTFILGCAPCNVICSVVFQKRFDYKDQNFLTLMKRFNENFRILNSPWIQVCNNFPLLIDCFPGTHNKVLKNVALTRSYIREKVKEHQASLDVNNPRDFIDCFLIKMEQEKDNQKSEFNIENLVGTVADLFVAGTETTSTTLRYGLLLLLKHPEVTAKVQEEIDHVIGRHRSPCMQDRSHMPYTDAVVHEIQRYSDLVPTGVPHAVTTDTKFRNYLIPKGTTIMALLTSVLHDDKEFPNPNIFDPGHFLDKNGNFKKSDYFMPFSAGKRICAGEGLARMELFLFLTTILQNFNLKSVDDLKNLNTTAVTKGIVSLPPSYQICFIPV
# Cytochrome P450 3A4 [6] = target: T2, Cytochrome P450 3A4 (Homo sapiens, UniProt P08684); assay: Inhibition of CYP3A4 (unknown origin) expressed in baculovirus infected insect cells using BFC as susbtrate incubated for 45 mins by plate reader analysis in presence of NADP+; type: ADME
# Cytochrome P450 3A4 [7] = target: T2, Cytochrome P450 3A4; assay: Inhibition of CYP3A4 (unknown origin) expressed in baculovirus infected insect cells using benzyloxyresorufin as susbtrate incubated for 45 mins by plate reader analysis in presence of NADP+; type: ADME
# [8] = Plasma concentration in rat at 10 mg/kg, po after 5 hrs; type: ADME, organism-based
# How it was run: (§1)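 Female rats given a single oral dose in PEG-400/EtOH/Tween 80 (84:15:1). Plasma and brain were collected 5 h postdose, 5 rats per dose, to measure drug exposure and brain Aβ levels. Values are means (n = 5) with SD.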
# Cytochrome P450 2D6 = Cytochrome P450 2D6 (Homo sapiens, UniProt P10635); assay: Inhibition of CYP2D6 (unknown origin) expressed in baculovirus infected insect cells using AMMC as susbtrate incubated for 45 mins by plate reader analysis in presence of NADP+; type: ADME
# Rattus norvegicus [9] = assay: Antialzheimer activity in po dosed rat assessed as reduction in amyloid beta (1 to 42) level in brain measured at 5 hrs post dose by ELISA; type: functional, organism-based; how it was run: as §1
# Rattus norvegicus [10] = assay: Antialzheimer activity in rat assessed as total plasma concentration required for reduction in amyloid beta (1 to 42) level in brain at 1 to 10 mg/kg, po measured at 5 hrs post dose; type: functional, organism-based
# Mus musculus = assay: Antialzheimer activity in mouse assessed as reduction in amyloid beta 42 level in brain at 10 mg/kg, po by ELISA relative to control; type: functional
# [11] = Plasma concentration in rat at 3 mg/kg, po after 5 hrs; type: ADME, organism-based; how it was run: as §1
# Rattus norvegicus [12] = assay: Antialzheimer activity in po dosed rat assessed as reduction in amyloid beta (1 to 40) level in brain measured at 5 hrs post dose by ELISA; type: functional, organism-based; how it was run: as §1
# [13] = Ratio of drug level in rat brain to plasma at 1 mg/kg, po after 5 hrs; type: ADME, organism-based; conditions: read-out: BPR; how it was run: as §1
# Rattus norvegicus [14] = assay: Antialzheimer activity in rat assessed as free drug concentration in plasma required for reduction in amyloid beta (1 to 42) level in brain at 1 to 10 mg/kg, po measured at 5 hrs post dose; type: functional, organism-based
# [15] = Drug level in rat brain at 10 mg/kg, po after 5 hrs; type: ADME, organism-based; conditions: read-out: Drug uptake; how it was run: as §1
# Plasma [16] = assay: Free plasma concentration in rat at 1 to 10 mg/kg, po measured at 5 hrs post dose; type: ADME, organism-based; conditions: in vivo
# Cytochrome P450 2C9 = Cytochrome P450 2C9 (Homo sapiens, UniProt P11712); assay: Inhibition of CYP2C9 (unknown origin) expressed in baculovirus infected insect cells using MFC as susbtrate incubated for 45 mins by plate reader analysis in presence of NADP+; type: ADME
# [17] = Plasma concentration in rat at 1 mg/kg, po after 5 hrs; type: ADME, organism-based; how it was run: as §1
# Cytochrome P450 2C19 = Cytochrome P450 2C19 (Homo sapiens, UniProt P33261); assay: Inhibition of CYP2C19 (unknown origin) expressed in baculovirus infected insect cells using CEC as susbtrate incubated for 45 mins by plate reader analysis in presence of NADP+; type: ADME
# [18] = Ratio of drug level in rat brain to plasma at 10 mg/kg, po after 5 hrs; type: ADME, organism-based; conditions: read-out: BPR; how it was run: as §1
# [19] = Drug level in rat brain at 3 mg/kg, po after 5 hrs; type: ADME, organism-based; conditions: read-out: Drug uptake; how it was run: as §1
# Cytochrome P450 1A2 = target: T3, Cytochrome P450 1A2 (Homo sapiens, UniProt P05177); assay: Inhibition of CYP1A2 (unknown origin) expressed in baculovirus infected insect cells using CEC as susbtrate incubated for 45 mins by plate reader analysis in presence of NADP+; type: ADME
# T3 sequence (P05177 whole entry): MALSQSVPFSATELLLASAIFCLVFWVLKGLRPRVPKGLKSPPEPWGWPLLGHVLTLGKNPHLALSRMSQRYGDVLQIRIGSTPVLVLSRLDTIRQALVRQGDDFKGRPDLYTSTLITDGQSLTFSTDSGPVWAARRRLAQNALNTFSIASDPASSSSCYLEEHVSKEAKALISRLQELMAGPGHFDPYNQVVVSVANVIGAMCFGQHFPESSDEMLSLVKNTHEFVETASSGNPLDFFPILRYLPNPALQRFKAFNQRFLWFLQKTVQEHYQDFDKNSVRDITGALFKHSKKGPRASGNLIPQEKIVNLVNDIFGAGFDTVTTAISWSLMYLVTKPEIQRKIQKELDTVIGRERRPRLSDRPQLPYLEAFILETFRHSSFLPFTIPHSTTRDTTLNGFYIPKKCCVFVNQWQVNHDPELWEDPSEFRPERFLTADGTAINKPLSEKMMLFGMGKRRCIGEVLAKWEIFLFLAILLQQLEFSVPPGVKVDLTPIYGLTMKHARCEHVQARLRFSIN
# Rattus norvegicus [20] = assay: Antialzheimer activity in po dosed rat assessed as reduction in total amyloid beta level in brain measured at 5 hrs post dose by ELISA; type: functional, organism-based; how it was run: as §1
# Plasma [21] = assay: Drug metabolism in mouse plasma assessed as (4S,6S)-4-(5-amino-2,3-difluorophenyl)-6-(3,5-dimethylisoxazol-4-yl)-4-methyl-5,6-dihydro-4H-1,3-thiazin-2-amine formation at 10 mg/kg, po after 3 hrs; type: ADME, organism-based; conditions: in vivo
# [22] = Drug level in rat brain at 1 mg/kg, po after 5 hrs; type: ADME, organism-based; conditions: read-out: Drug uptake; how it was run: as §1
# [23] = Ratio of drug level in rat brain to plasma at 3 mg/kg, po after 5 hrs; type: ADME, organism-based; conditions: read-out: BPR; how it was run: as §1
# Chain of Beta-secretase 1 (P56817 whole entry): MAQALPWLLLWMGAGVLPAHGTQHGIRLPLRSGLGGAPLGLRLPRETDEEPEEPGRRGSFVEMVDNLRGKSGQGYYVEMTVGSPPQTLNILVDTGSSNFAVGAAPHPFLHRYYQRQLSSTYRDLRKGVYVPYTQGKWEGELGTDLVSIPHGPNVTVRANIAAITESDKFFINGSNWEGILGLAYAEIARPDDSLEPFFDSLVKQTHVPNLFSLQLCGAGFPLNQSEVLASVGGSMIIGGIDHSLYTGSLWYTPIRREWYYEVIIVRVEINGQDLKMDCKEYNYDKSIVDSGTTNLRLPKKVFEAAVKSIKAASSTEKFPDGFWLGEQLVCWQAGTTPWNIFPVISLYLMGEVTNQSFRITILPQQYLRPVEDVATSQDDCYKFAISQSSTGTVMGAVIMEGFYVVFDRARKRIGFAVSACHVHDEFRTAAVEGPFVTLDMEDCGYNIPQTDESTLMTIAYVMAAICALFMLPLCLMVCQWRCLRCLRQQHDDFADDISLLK
# T2 sequence (P08684 whole entry): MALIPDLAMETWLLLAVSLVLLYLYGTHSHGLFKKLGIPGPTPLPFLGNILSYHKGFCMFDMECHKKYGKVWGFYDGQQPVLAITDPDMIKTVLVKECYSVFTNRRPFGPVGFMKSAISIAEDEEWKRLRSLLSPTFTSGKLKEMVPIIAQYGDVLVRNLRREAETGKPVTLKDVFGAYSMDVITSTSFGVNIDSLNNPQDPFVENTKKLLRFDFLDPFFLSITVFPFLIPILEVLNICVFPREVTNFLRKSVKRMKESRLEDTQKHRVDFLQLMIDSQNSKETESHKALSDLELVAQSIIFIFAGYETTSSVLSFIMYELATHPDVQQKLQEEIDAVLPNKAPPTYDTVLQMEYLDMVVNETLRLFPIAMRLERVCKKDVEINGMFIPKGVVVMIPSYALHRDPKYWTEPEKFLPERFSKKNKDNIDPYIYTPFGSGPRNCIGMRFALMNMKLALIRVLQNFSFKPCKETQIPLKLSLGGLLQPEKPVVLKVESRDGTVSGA
# Chain of Cytochrome P450 2C19 (P33261 whole entry): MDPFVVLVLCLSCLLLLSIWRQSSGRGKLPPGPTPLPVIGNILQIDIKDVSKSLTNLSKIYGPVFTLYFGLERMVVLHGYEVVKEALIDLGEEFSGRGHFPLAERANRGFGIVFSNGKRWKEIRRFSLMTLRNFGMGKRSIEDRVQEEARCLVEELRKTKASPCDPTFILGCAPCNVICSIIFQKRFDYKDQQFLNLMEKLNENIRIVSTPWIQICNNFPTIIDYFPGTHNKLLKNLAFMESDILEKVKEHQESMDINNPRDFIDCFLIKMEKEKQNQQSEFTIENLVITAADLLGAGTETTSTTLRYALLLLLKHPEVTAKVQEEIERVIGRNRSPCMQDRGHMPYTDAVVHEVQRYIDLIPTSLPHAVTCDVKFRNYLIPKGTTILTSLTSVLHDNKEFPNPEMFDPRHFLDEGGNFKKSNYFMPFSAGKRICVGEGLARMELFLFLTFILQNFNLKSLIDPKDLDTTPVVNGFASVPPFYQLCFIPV
# Chain of Cytochrome P450 2D6 (P10635 whole entry): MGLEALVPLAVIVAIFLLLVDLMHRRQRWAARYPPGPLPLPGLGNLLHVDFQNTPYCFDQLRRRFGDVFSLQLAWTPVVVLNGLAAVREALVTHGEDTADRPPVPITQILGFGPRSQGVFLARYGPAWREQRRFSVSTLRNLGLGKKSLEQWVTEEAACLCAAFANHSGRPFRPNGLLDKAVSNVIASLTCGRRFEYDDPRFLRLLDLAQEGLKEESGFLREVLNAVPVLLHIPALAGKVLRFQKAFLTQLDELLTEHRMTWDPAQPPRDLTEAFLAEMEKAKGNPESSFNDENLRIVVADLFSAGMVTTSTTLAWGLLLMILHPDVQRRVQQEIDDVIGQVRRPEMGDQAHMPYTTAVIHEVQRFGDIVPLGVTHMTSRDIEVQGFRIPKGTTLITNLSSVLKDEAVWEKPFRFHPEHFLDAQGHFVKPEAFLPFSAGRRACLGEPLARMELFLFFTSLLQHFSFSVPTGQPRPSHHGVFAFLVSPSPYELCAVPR
# Chain of Cytochrome P450 2C9 (P11712 whole entry): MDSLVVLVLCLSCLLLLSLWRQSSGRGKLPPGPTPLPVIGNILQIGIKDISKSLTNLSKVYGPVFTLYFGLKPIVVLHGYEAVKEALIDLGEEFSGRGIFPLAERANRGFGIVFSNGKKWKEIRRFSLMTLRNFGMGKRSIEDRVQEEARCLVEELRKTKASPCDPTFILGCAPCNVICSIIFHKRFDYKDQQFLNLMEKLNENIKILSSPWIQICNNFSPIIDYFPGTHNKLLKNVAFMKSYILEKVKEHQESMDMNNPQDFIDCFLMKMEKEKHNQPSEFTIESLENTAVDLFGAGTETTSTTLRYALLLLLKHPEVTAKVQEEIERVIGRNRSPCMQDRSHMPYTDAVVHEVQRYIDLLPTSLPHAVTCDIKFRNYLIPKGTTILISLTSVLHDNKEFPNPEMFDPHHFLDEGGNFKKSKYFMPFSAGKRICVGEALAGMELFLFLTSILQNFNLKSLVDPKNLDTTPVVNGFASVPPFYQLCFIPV
structure (smiles),measurement,setting,value
Cc1noc(C)c1[C@@H]1C[C@@](C)(c2cc(F)cc(NC(=O)c3ccc(Cl)cn3)c2)N=C(N)S1,pIC50,Beta-secretase 1,8.64
same,"remaining at 10 min, 0.5 µM",[1],13%
same,"remaining at 10 min, 0.5 µM",[2],39%
same,"remaining at 10 min, 0.5 µM",[3],26%
Cc1noc(C)c1[C@@H]1C[C@@H](c2cc(NC(=O)c3ccc(Cl)cn3)ccc2F)N=C(N)S1,pIC50,Beta-secretase 1,8.30
Cc1noc(C)c1[C@@H]1C[C@@](C)(c2cccc(NC(=O)c3ccc(Cl)cn3)c2F)N=C(N)S1,pIC50,Beta-secretase 1,6.80
same,"remaining at 10 min, 0.5 µM",[1],38%
same,"remaining at 10 min, 0.5 µM",[2],38%
same,"remaining at 10 min, 0.5 µM",[3],43%
Cc1noc(C)c1[C@]1(C)C[C@@H](c2cc(-c3cncnc3)c(F)cc2F)N=C(N)S1 (relative stereo),pIC50,Beta-secretase 1,5.43
Cc1noc(C)c1[C@@H]1C[C@@H](c2cc(-c3cncnc3)c(F)cc2F)N=C(N)S1,pIC50,Beta-secretase 1,7.15
Cc1oncc1[C@]1(C)C[C@@H](c2cc(-c3cncnc3)c(F)cc2F)N=C(N)S1 (racemic),pIC50,Beta-secretase 1,6.74
COc1ccc([C@@H]2C[C@@H](c3cc(-c4cncnc4)c(F)cc3F)N=C(N)S2)cc1OC,pIC50,Beta-secretase 1,6.54
COc1ccc([C@@H]2C[C@@H](c3cccc(-c4cncnc4)c3)N=C(N)S2)cc1OC,pIC50,Beta-secretase 1,5.96
Cc1noc(C)c1[C@@H]1C[C@@](C)(c2cc(N)cc(F)c2F)N=C(N)S1,Activity,Salmonella typhimurium,Non-toxic
same,fraction unbound at 5 h,[4],0.05
Cc1noc(C)c1[C@@H]1C[C@@](C)(c2cc(NC(=O)c3ccc(Cl)cn3)c(F)cc2F)N=C(N)S1,pIC50,Beta-secretase 1,7.51
same,"remaining at 10 min, 0.5 µM",[1],75%
same,"remaining at 10 min, 0.5 µM",[2],78%
same,"remaining at 10 min, 0.5 µM",[3],76%
Cc1noc(C)c1[C@@H]1C[C@@](C)(c2cc(NC(=O)c3ccc(Cl)cn3)cc(F)c2F)N=C(N)S1,pIC50,Beta-secretase 1,9.15
same,"remaining at 10 min, 0.5 µM",[1],58%
same,"remaining at 10 min, 0.5 µM",[2],87%
same,"remaining at 10 min, 0.5 µM",[3],63%
Cc1noc(C)c1[C@@H]1C[C@@](C)(c2cc(-c3cncnc3)c(F)cc2F)N=C(N)S1,"remaining at 10 min, 0.5 µM",[1],48%
same,inhibition,Rattus norvegicus [5],Active
same,"remaining at 10 min, 0.5 µM",[2],23%
same,"remaining at 10 min, 0.5 µM",[3],49%
COc1cnc(C(=O)Nc2cc(F)c(F)c([C@]3(C)C[C@@H](c4c(C)noc4C)SC(N)=N3)c2)cn1,pIC50,Beta-secretase 1,9.05
same,pIC50,Cytochrome P450 2C8,5.30
same,pIC50,Cytochrome P450 3A4 [6],< 4.70
same,pIC50,Cytochrome P450 3A4 [7],< 4.70
same,concentration at 5 h,[8],1500 nM
same,"remaining at 10 min, 0.5 µM",[1],74%
same,pIC50,Cytochrome P450 2D6,< 4.70
same,inhibition,Rattus norvegicus [9],Dose-dependent effect
same,pEC50,Rattus norvegicus [10],6.59
same,inhibition in vivo at 10 mg/kg,Mus musculus,85%
same,concentration at 5 h,[11],360 nM
same,inhibition,Rattus norvegicus [12],Dose-dependent effect
same,Kp at 5 h,[13],0.44
same,pEC50,Rattus norvegicus [14],7.89
same,concentration at 5 h,[15],420 nM
same,Cp(f),Plasma [16],13 nM
same,pIC50,Cytochrome P450 2C9,< 4.70
same,concentration at 5 h,[17],150 nM
same,pIC50,Cytochrome P450 2C19,< 4.70
same,"remaining at 10 min, 0.5 µM",[2],81%
same,Kp at 5 h,[18],0.3
same,concentration at 5 h,[19],160 nM
same,"remaining at 10 min, 0.5 µM",[3],69%
same,pIC50,Cytochrome P450 1A2,< 4.70
same,inhibition,Rattus norvegicus [20],Dose-dependent effect
same,Drug metabolism,Plasma [21],metabolite_detected
same,concentration at 5 h,[22],67 nM
same,Kp at 5 h,[23],0.46
